Data from ChEMBL document CHEMBL1671867, “Novel polymyxin derivatives carrying only three positive charges are effective antibacterial agents” (Antimicrob Agents Chemother, 2008).
Bridge positions count the residues as written; N and C are the ends. Square brackets hold non-standard residues; d marks the D form. Peptide text beside a SMILES is read from it. * marks the point of attachment. Decanoyl = CCCCCCCCCC(=O)*; Dab = NCC[C@H](N)C(=O)O

How the values were obtained:
[1] = Inhibition of [3H]gentamicin binding to brush border membrane of renal cortex
Summary of the method: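 Brush border membrane vesicles prepared from male albino rat renal cortex by Mg2+-EGTA precipitation. Incubated with 20 μM [3H]gentamicin in 10 mM HEPES pH 7.5 with 300 mM mannitol, with or without compound, 60 min at 4°C. Then filtered, washed, and bound radioactivity counted by scintillation. IC50 fitted with the Hill equation.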

V79 = assay: Cytotoxicity against chinese hamster V79 cells at […] to 128 ug/ml after 24 hrs; assay type: cell-based, Cricetulus griseus; conditions: v79, 24 h
Escherichia coli = assay: Antibacterial activity against Escherichia coli IH3080 assessed as reduction in bacterial count at 2 ug/ml using 2 day old compound stock solution; assay type: functional; parameters: scale not given: the % may be the effect or the level left

IC50 [1] | Compound | Activity (V79) | Activity (Escherichia coli)
198 µM | CCCCCCCCCC(=O)N[C@H](C(=O)N[C@H](CO)C(=O)N[C@H]1CCNC(=O)[C@H]([C@@H](C)O)NC(=O)[C@H](CCN)NC(=O)[C@H](CCN)NC(=O)[C@H](CC(C)C)NC(=O)[C@@H](Cc2ccccc2)NC(=O)[C@H](CCN)NC1=O)[C@@H](C)O (Decanoyl-T[dS][Dab][Dab][dF]L[Dab][Dab]T; lactam 3-C) | Non-toxic | –
– | CCCCCCCC(=O)N[C@H](C(=O)N[C@H](CO)C(=O)N[C@H]1CCNC(=O)[C@H]([C@@H](C)O)NC(=O)[C@H](CCN)NC(=O)[C@H](CCN)NC(=O)[C@H](CC(C)C)NC(=O)[C@@H](Cc2ccccc2)NC(=O)[C@H](CCN)NC1=O)[C@@H](C)O.CS(=O)(=O)[O-].[Na+] | – | 90%
264 µM | CCCCCCCC(=O)N[C@H](C(=O)N[C@H](CO)C(=O)N[C@H]1CCNC(=O)[C@H]([C@@H](C)O)NC(=O)[C@H](CCN)NC(=O)[C@H](CCN)NC(=O)[C@H](CC(C)C)NC(=O)[C@@H](Cc2ccccc2)NC(=O)[C@H](CCN)NC1=O)[C@@H](C)O | Non-toxic | –
